Active and inactive are the calls of the source. The calls are words filed in the database; no cut-off is given here.
How the values were obtained:
[1] = target: Serine/threonine-protein kinase PLK3 (Homo sapiens) (UniProt Q9H4B4); experiment: Inhibition of PLK3 (unknown origin)
[2] = target: Serine/threonine-protein kinase Nek4 (Homo sapiens) (UniProt P51957); experiment: Inhibition of NEK4 (unknown origin)
[3] = target: Serine/threonine-protein kinase NIM1 (Homo sapiens) (UniProt Q8IY84); experiment: Inhibition of NIM1 (unknown origin)
Chain of Serine/threonine-protein kinase NIM1 (Homo sapiens) (Q8IY84 whole entry): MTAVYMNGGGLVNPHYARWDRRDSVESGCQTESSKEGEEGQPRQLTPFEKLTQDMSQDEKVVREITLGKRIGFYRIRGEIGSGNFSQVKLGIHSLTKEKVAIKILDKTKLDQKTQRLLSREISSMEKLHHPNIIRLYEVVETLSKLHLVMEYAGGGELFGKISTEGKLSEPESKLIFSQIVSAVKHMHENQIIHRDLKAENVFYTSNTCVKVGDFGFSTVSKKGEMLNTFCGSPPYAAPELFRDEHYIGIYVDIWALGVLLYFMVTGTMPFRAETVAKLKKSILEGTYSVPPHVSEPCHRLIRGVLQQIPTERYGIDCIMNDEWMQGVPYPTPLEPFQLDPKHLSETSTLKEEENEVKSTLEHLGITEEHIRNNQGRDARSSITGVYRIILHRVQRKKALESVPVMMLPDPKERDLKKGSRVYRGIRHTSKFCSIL

MCF7 [4] = experiment: Cell cycle arrest in human MCF7 cells assessed as accumulation at G2/M phase at 10 uM after 24 hrs by propidium iodide staining-based flow cytometric analysis (reference value: 5.3%); assay type: functional
Procedure, shortened: (§1)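 MCF-7 cells in DMEM with 10% FBS and penicillin/streptomycin at 37 °C, 5% CO2. Asynchronous cells were treated 24 h, PBS-washed, trypsinized and quenched with 0.1% trypsin inhibitor. Staining used 5× citrate/IGEPAL/spermine/Tris buffer (pH 7.6) with 50 μg/mL propidium iodide. DNA content was read by 488 nm flow cytometry and cell-cycle phases modelled.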

[5] = target: T1, Serine/threonine-protein kinase Chk1 (Homo sapiens) (UniProt O14757); experiment: Inhibition of CHK1 (unknown origin)
T1 sequence (whole entry): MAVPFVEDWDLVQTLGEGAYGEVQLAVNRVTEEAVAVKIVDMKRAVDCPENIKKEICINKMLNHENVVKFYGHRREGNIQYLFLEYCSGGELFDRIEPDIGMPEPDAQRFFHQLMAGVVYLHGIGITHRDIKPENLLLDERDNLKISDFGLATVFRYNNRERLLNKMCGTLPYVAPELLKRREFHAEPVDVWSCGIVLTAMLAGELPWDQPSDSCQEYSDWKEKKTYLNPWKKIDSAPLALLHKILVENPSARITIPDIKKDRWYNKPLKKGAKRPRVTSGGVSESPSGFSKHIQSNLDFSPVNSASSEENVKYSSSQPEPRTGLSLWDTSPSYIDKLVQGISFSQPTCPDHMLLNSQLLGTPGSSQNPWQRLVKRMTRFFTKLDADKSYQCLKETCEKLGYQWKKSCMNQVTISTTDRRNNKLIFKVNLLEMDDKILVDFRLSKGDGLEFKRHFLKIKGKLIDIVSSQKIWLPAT

K562 [6] = experiment: Cell cycle arrest in human K562 cells assessed as accumulation at G1 phase at 10 uM after 24 hrs by propidium iodide staining-based flow cytometric analysis (reference value: 34.6%); assay type: functional
MCF7 [7] = experiment: Cell cycle arrest in human MCF7 cells assessed as accumulation at S phase at 10 uM after 24 hrs by propidium iodide staining-based flow cytometric analysis (reference value: 34.1%); assay type: functional; procedure, shortened: as §1
K562 [8] = experiment: Cell cycle arrest in human K562 cells assessed as accumulation at S phase at 10 uM after 24 hrs by propidium iodide staining-based flow cytometric analysis (reference value: 50.3%); assay type: functional
MCF7 [9] = experiment: Induction of apoptosis in human MCF7 cells assessed as increase in phosphorylated Bcl2 level at 1.25 to 20 uM after 24 hrs by immunoblotting; assay type: functional, cell-based
Procedure, shortened: (§2)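 Cells treated 24 h with a range of doses, with 1 μM doxorubicin as control. Cells were harvested into Laemmli buffer, run on SDS-PAGE and blotted to nitrocellulose. Membranes were probed overnight with primary antibodies (PARP, Ser139-phospho-H2AX, Bcl-2, β-actin loading control), then peroxidase secondaries, with ECL detection on a CCD imager.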

K562 [10] = experiment: Induction of apoptosis in human K562 cells assessed as activation of caspase 3/7 using Ac-DEVD-AMC as substrate after 24 hrs by fluorescence assay; assay type: functional, cell-based
Procedure, shortened: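 K562 cells were cultured overnight and treated with increasing concentrations for 24 h. Lysis buffer (3×; HEPES pH 7.4, NaCl, KCl, MgCl2, EGTA, NP40, CHAPS, sucrose, DTT, PMSF) containing 150 μM Ac-DEVD-AMC was added for 2 h. Fluorescence was read at 346/442 nm and normalized to untreated control.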

MCF7 [11] = experiment: Growth inhibition of human MCF7 cells after 72 hrs by Calcein AM dye based fluorescence assay; assay type: functional; conditions: MCF7, 72 h
Procedure, shortened: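 Cells in DMEM with 10% FBS at 37 °C, 5% CO2, treated in triplicate with six doses for 72 h. Calcein AM was added for 1 h and live-cell fluorescence read at 485/538 nm. GI50 was taken from dose-response curves.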

MCF7 [12] = experiment: Induction of apoptosis in human MCF7 cells assessed as increase in gammaH2AX level at 1.25 to 20 uM after 24 hrs by immunoblotting; assay type: functional, cell-based; procedure, shortened: as §2
[13] = target: Death-associated protein kinase 3 (Homo sapiens) (UniProt O43293); experiment: Inhibition of DAPK3 (unknown origin)
Chain of Death-associated protein kinase 3 (Homo sapiens) (O43293 whole entry, looked up): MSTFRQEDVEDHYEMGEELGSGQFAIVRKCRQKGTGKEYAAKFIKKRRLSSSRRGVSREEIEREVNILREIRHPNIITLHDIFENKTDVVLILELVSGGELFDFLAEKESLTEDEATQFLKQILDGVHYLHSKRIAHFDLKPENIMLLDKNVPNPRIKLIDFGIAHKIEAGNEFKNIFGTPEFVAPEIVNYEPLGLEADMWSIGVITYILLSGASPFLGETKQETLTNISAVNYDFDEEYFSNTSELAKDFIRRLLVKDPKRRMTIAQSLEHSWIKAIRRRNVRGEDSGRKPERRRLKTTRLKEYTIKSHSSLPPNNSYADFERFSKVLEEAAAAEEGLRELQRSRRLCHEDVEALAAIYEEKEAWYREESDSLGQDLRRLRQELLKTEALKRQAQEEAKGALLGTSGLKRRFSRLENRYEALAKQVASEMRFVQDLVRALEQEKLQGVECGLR

[14] = target: Serine/threonine-protein kinase pim-2 (Homo sapiens) (UniProt Q9P1W9); experiment: Inhibition of PIM2 (unknown origin)
Chain of Serine/threonine-protein kinase pim-2 (Homo sapiens) (Q9P1W9 whole entry, looked up): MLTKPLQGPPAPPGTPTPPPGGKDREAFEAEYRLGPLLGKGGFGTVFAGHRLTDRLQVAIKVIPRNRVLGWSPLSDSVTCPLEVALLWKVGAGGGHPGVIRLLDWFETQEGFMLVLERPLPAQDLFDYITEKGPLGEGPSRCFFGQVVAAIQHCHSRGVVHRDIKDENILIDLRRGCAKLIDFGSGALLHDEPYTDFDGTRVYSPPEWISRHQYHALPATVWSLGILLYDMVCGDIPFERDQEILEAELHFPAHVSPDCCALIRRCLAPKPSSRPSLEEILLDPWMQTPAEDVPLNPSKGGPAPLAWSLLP

K562 [15] = experiment: Cell cycle arrest in human K562 cells assessed as accumulation at G2/M phase after 24 hrs by propidium iodide staining-based flow cytometric analysis; assay type: functional
K562 [16] = experiment: Induction of apoptosis in human K562 cells assessed as increase in PARP1 cleavage after 24 hrs by Immunoblotting; assay type: functional, cell-based; procedure, shortened: as §2
[17] = target: T2, Aurora kinase A (Homo sapiens) (UniProt O14965); experiment: Inhibition of Aurora A (unknown origin)
T2 sequence (whole entry): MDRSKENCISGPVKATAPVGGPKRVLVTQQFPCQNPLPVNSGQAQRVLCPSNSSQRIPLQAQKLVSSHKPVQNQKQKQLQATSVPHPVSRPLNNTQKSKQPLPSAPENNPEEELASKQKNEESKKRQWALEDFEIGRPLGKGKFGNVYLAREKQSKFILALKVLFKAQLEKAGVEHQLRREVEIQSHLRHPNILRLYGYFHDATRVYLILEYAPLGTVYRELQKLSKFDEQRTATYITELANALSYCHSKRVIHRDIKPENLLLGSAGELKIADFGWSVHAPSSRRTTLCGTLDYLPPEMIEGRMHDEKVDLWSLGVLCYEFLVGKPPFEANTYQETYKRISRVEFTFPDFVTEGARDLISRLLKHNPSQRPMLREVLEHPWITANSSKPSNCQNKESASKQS

[18] = target: Serine/threonine-protein kinase Nek6 (Homo sapiens) (UniProt Q9HC98); experiment: Inhibition of NEK6 (unknown origin)
Chain of Serine/threonine-protein kinase Nek6 (Homo sapiens) (Q9HC98 whole entry): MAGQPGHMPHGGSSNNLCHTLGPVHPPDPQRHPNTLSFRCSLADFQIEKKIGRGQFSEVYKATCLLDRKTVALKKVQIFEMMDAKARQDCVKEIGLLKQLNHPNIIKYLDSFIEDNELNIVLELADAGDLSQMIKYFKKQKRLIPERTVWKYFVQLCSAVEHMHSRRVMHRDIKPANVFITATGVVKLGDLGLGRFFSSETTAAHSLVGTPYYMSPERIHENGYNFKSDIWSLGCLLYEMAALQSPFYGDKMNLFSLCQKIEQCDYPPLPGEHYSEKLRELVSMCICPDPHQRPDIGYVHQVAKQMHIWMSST

K562 [19] = experiment: Cell cycle arrest in human K562 cells assessed as accumulation at G2/M phase assessed as accumulation of histone H3 phosphorylation at serine 10 residues at 5 uM after 24 hrs by propidium iodide staining-based flow cytometric analysis (reference value: 2.2%); assay type: functional
[20] = target: Serine/threonine-protein kinase 38 (Homo sapiens) (UniProt Q15208); experiment: Inhibition of NDR1 (unknown origin)
Chain of Serine/threonine-protein kinase 38 (Homo sapiens) (Q15208 2-465 limits assumed): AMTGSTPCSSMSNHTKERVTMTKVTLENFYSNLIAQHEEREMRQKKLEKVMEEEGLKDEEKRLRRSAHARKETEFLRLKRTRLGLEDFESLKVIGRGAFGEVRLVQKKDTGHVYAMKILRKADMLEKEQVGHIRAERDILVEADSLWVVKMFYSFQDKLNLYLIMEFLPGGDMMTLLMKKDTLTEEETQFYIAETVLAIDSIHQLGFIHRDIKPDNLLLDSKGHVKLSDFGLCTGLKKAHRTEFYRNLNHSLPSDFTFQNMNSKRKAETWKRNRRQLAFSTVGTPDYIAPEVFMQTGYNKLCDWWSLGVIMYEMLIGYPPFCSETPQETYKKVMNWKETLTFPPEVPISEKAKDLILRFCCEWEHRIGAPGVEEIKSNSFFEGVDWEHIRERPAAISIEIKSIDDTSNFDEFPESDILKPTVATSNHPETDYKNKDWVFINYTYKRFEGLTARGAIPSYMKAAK

[21] = target: Serine/threonine-protein kinase PLK2 (Homo sapiens) (UniProt Q9NYY3); experiment: Inhibition of PLK2 (unknown origin)
Chain of Serine/threonine-protein kinase PLK2 (Homo sapiens) (Q9NYY3 whole entry, looked up): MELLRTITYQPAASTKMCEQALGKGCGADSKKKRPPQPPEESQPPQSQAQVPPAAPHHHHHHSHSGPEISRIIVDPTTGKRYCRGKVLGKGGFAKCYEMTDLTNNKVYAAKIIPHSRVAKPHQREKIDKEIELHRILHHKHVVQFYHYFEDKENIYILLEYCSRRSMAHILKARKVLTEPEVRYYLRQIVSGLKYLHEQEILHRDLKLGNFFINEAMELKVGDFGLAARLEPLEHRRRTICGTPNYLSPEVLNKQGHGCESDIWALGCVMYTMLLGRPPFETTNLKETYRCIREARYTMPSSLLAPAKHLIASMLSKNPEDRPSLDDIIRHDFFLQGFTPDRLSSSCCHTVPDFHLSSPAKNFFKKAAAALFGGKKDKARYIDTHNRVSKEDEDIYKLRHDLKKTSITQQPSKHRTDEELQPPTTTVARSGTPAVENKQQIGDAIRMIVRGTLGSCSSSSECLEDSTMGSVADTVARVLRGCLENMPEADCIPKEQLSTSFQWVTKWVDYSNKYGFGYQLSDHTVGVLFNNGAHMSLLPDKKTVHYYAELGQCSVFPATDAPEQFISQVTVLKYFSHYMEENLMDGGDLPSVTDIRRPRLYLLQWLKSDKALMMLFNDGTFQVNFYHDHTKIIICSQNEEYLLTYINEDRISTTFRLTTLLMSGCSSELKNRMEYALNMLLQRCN

[22] = target: Cyclin-dependent kinase 1 (Homo sapiens) (UniProt P06493); experiment: Inhibition of CDK1 (unknown origin)
Chain of Cyclin-dependent kinase 1 (Homo sapiens) (P06493 whole entry, looked up): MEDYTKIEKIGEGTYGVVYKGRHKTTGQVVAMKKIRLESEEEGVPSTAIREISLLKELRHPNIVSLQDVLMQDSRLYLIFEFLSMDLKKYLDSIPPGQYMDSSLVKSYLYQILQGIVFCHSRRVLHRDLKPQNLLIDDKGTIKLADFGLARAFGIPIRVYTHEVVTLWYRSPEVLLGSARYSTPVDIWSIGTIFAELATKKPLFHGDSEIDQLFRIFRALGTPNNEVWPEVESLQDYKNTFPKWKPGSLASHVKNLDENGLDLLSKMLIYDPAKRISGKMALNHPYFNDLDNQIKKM

Chain of Serine/threonine-protein kinase Nek4 (Homo sapiens) (P51957 whole entry, looked up): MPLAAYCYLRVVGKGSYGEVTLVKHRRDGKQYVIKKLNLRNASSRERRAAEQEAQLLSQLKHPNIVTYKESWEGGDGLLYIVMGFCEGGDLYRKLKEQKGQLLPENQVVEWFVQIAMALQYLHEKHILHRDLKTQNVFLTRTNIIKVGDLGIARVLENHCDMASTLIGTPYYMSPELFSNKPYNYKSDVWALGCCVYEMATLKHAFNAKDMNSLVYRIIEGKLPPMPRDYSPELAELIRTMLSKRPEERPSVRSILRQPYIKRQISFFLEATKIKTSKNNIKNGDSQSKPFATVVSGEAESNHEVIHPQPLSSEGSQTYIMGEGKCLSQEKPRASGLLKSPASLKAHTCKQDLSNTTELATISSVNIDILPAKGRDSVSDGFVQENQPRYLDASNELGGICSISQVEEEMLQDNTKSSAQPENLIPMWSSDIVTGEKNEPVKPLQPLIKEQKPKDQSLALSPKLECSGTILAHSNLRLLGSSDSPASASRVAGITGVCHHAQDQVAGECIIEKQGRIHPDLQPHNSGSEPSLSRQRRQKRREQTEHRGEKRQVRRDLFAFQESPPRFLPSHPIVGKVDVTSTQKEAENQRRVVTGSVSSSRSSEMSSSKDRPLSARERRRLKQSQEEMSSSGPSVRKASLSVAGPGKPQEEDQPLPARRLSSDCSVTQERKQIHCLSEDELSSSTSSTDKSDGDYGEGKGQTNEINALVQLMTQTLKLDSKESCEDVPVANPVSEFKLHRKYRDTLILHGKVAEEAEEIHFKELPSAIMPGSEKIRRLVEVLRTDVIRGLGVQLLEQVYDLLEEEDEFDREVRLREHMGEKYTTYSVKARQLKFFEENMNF
Chain of Serine/threonine-protein kinase PLK3 (Homo sapiens) (Q9H4B4 whole entry, looked up): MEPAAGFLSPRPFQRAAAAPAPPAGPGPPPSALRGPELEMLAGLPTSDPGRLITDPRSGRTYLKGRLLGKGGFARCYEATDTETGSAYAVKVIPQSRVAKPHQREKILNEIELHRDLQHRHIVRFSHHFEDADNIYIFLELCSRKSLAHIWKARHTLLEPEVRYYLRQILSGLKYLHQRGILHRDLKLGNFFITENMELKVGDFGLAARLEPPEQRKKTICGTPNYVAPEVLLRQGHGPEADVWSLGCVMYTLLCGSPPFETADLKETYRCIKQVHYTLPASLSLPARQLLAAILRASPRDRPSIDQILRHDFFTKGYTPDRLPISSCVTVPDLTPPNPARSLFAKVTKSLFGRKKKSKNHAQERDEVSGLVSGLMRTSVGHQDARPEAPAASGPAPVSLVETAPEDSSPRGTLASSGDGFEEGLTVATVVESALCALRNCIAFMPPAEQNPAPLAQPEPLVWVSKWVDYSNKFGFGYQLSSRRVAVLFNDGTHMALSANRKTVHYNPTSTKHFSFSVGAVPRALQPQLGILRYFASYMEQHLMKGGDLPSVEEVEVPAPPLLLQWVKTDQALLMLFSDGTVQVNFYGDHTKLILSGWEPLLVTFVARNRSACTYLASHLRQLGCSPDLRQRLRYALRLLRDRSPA

For `CCCCCc1cc2nn(-c3ccccc3)cc2cn1`, the inhibition [1] was “inactive”, the inhibition [2] was “inactive” and the inhibition [3] was “inactive”. For the same molecule, the Activity (MCF7 [4]) was 55.6%, the inhibition [5] was “inactive” and the Activity (K562 [6]) was 14.8%. For the same molecule, the Activity (MCF7 [7]) was 26.3%, the Activity (K562 [8]) was 3.3% and the Activity (MCF7 [9]) was “Active”. The Activity (K562 [10]) was “Dose-dependent effect”, the GI50 (MCF7 [11]) was 11.8 µM and the Activity (MCF7 [12]) was “Active”. The inhibition [13] was “inactive”, the inhibition [14] was “inactive” and the Activity (K562 [15]) was “Dose-dependent effect”. The Activity (K562 [16]) was “Dose-dependent effect”, the inhibition [17] was “inactive” and the inhibition [18] was “inactive”. For the same molecule, the Activity (K562 [19]) was 20.4%, the inhibition [20] was “inactive” and the inhibition [21] was “inactive”. For the same molecule, the inhibition [22] was “inactive”.
